pIC50: −log10 of the molar value.
Columns and labels:
[1] = test system: MKN-45; assay: Antiproliferative activity against human MKN45 cells after 72 hrs by methylene blue staining; assay type: functional, cell-based; conditions: MKN-45, 72 h
In short: (§1)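 Log-phase cells kept in RPMI-1640 with 5% fetal bovine serum, seeded at 5000 cells/mL/well, then exposed to a range of drug concentrations for 72 h. Growth read by methylene blue dye assay. IC50, the concentration giving 50% growth inhibition relative to untreated control, derived graphically. Doxorubicin served as positive control.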

[2] = test system: NCI-H460; assay: Antiproliferative activity against human H460 cells after 72 hrs by methylene blue staining; assay type: functional, cell-based; conditions: NCI-H460, 72 h; in short: as §1
[3] = test system: KB; assay: Antiproliferative activity against human KB cells after 72 hrs by methylene blue staining; assay type: functional, cell-based; in short: as §1
[4] = target: Histone deacetylase; assay: Inhibition of human HDAC after 30 mins; assay type: protein assay

SMILES | pIC50 [1] | pIC50 [2] | pIC50 [3] | IC50 [4] [nM]
O=C(c1ccccc1)n1nnc2ccccc21 | 6.18 | 6.12 | 6.18 | 
O=C(On1nnc2ccccc21)c1ccc(O)cc1 | 7.31 | 7.01 | 7.06 | 
COc1cccc2c1C(=O)c1c(O)c3c(c(O)c1C2=O)C[C@@](O)(C(=O)CO)C[C@@H]3O[C@H]1C[C@H](N)[C@H](O)[C@H](C)O1 [DOXORUBICIN] |  | 9.42 | 9.64 | 
COc1ccc2nnn(OC(=O)c3cc(O)c(O)c(O)c3)c2c1 | 7.44 | 6.93 | 7.09 | 
COc1ccc(C(=O)On2nnc3ccccc32)cc1 | 7.41 | 7.28 | 7.37 | 73100
COc1cc(C(=O)On2nnc3ccccc32)cc(OC)c1OC | 8.82 | 8.62 | 8.92 | 9400
COc1cc(C(=O)n2nnc3ccccc32)cc(OC)c1OC | 6.56 | 6.32 | 6.54 | 
COc1cc(OC)cc(C(=O)n2nnc3ccccc32)c1 | 6.38 | 6.31 | 6.36 | 
O=C(c1ccc(O)cc1)n1nnc2ccccc21 | 6.41 | 6.18 | 6.24 | 
COc1cc(OC)cc(C(=O)On2nnc3ccccc32)c1 | 7.52 | 7.38 | 7.43 | 61100
O=C(c1cc(O)c(O)c(O)c1)n1nnc2ccccc21 | 6.48 | 6.48 | 6.41 | 
COc1ccc(C(=O)n2nnc3ccccc32)cc1 | 6.30 | 6.18 | 6.30 | 
COc1cc(OC)cc(C(=O)On2nnc3ccc(OC)cc32)c1 | 7.44 | 7.10 | 7.46 | 87500
COc1ccc2nnn(OC(=O)c3ccccc3)c2c1 | 6.69 | 6.53 | 6.68 | 

More lines, now with the values ahead:

pIC50 [1] | pIC50 [2] | pIC50 [3] | IC50 [4] [nM] | SMILES
7.01 | 6.71 | 6.98 |  | O=C(On1nnc2ccccc21)c1ccccc1
8.10 | 7.64 | 7.96 | 58100 | COc1ccc2nnn(OC(=O)c3cc(OC)c(OC)c(OC)c3)c2c1
7.03 | 6.71 | 6.82 |  | COc1ccc2nnn(OC(=O)c3cc(O)cc(O)c3)c2c1
7.55 | 7.28 | 7.17 |  | O=C(On1nnc2ccccc21)c1cc(O)cc(O)c1
6.28 | 6.25 | 6.24 |  | O=C(c1cc(O)cc(O)c1)n1nnc2ccccc21
6.74 | 6.67 | 6.83 |  | COc1ccc2nnn(OC(=O)c3ccc(O)cc3)c2c1
7.03 | 7.02 | 7.01 |  | COc1ccc(C(=O)On2nnc3ccc(OC)cc32)cc1
7.77 | 7.39 | 7.74 | > 100000 | O=C(On1nnc2ccccc21)c1cc(O)c(O)c(O)c1

From ChEMBL document CHEMBL1287780, “Discovery of 1H-benzo[d][1,2,3]triazol-1-yl 3,4,5-trimethoxybenzoate as a potential antiproliferative agent by inhibiting histone deacetylase” (Bioorg Med Chem, 2010)
